Lipid droplet – modulators of hepatic lipid droplet formation | AML12 mouse hepatocytes, oleate lipid droplets, BODIPY imaging | inhibition, % at 6.5 µM | 240,000 tested, 0.4% active | AID 1656;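 active = lipid droplet intensity inhibited by at least 50%, with more than 500 cells counted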
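Assay system: AML12 hepatocytes (mouse) / Also added: 100 µM oleic acid challenge / Times: overnight treatment with compound plus oleate / Detection: high-content imaging of BODIPY-stained droplets and DAPI nuclei / Evaluation: % inhibition of lipid droplet signal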
proCasp7 act – counter-screen: procaspase-7 (human) activation | recombinant procaspase-7, Ac-DEVD-pNA absorbance 405 nm; D23A/D198A/D206A triple mutant, cannot self-cleave; scale: DMSO 0, 5 µM enzyme 100 | activation, % at 8.5 µM | 330,000 tested, 0.093% active;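 active = percent activation above the screen-wide mean plus 3 SD, cut at about 25% in these data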
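Detection: p-Nitroaniline absorbance at 405 nm, read at 0 and 120 min; system: Uncleavable procaspase-7 mutant enzyme; evaluation: % activation from two-timepoint absorbance difference, scaled to controls; times: 1 h enzyme–compound preincubation and 2 h substrate reaction, both 25 °C; buffer or medium: Zinc-free HEPES pH 7.4 with 300 mM NaCl, 0.01% Triton X-100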
Rce1 inhib – blocks yeast Ras-converting enzyme | 290,000 tested, 0.27% active | yeast membranes, quenched prenylated peptide cleavage fluorescence | Q03530 | calls only;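 active = fall in fluorescence gain of 50% or more versus controls, with final raw signal at or below 3038400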;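 note: plate controls were neutral control wells for no effect and wells lacking membranes for full effect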
FXN GAA850 act – increases GAA850 frataxin promoter reporter activity; activation, % at 6 µM; AID 540364; HEK293 lucGAA850 FXN promoter luciferase reporter, 24 h; percent of 10 µM SAHA response; 360,000 tested, 0.56% active;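 active = activation above the average of all compounds screened plus 3 SD, cutoff fixed separately per campaign, cut at about 7.5% in these data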;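 note: 0% = DMSO wells and 100% = 10 µM SAHA wells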
proCasp3 act – activates human procaspase-3 | P42574 | recombinant procaspase-3 D3A, Ac-DEVD-pNA absorbance 405 nm | activation, % at 8.5 µM | 330,000 tested, 0.11% active | AID 463141;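 active = activation above the mean of all tested compounds plus 3 SD, cut at about 21% in these data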;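 note: 0% = DMSO alone and 100% = DMSO wells spiked with extra 5 µM PC-3 D3A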
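Assay system: Procaspase-3 D3A mutant, all three cleavage aspartates alanine. Buffer or medium: Zinc-free HEPES saline buffer with Triton X-100. Times: 1 h compound preincubation, 2 h substrate hydrolysis at 25 °C. Measured by: 405 nm absorbance of p-nitroaniline, reads at 0 and 120 min. Read-out basis: percent activation relative to control range. Replicates: singlicate.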
pCIP destab – p/CIP protein destabilization. AID 1984. F442A p/CIP-EGFP cells, EGFP fluorescence, 16 h. Q05BA5. decrease of EGFP signal, % at 10 µM. 290,000 tested, 0.01% active;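 active = EGFP signal decrease of at least 30% at 10 µM or well 3 SD below plate mean, unless failing retest; inactive = the rest, including hits failing retest or dose response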
GAA30 FXN cntr – counter-screen for GAA850 frataxin promoter activators: GAA30 promoter activation; shares compounds with FXN GAA850 act; HEK293 lucGAA30 FXN promoter luciferase, 24 h; DMSO = 0%, 5 µM ipriflavone = 100%; activation, % at 6 µM; 1,900 tested, 66% active;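 active = mean activation above the mean of solvent-only control wells plus 3 SD, cut at about 22% in these data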;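 note: counterscreen of GAA850 promoter hits where activity marks nonselective or luminescence artifacts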
GAA850 confirm – GAA850 FXN promoter activation confirmation; HEK293 lucGAA850 FXN promoter luciferase reporter, 24 h; 100% = activation by SAHA; shares compounds with FXN GAA850 act; activation, % at 6 µM; AID 588351; 1,900 tested, 86% active;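 active = mean activation above a set limit taken from the primary screen, cut at about 8% in these data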;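 note: 0% = DMSO wells and 100% = 10 µM SAHA wells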
The depositor's hits bear a star; i = inactive; / = not tested or not shown. Only some compounds are listed: those with a hit (about 1.2% of all), similar ones and a draw of the others.

SMILES | Lipid droplet | proCasp7 act | Rce1 inhib | FXN GAA850 act | proCasp3 act | pCIP destab | GAA30 FXN cntr | GAA850 confirm
COc1ccccc1NC(=O)N(Cc1ccccc1)c1ccccn1 | -22 | 13 | i | 9.7* | -11 | 1 | 38* | 20*
COCC(=O)N(Cc1ccccc1)c1ccccn1 | -2 | -6 | i | -1 | -1 | -8 | / | /
CCN(C[C@H]1N[C@@](C)(C(=O)OC)[C@H]2C(=O)N(Cc3ccccc3)C(=O)[C@@H]12)C(=O)Nc1ccc(F)cc1 | / | 9 | / | 15* | 2 | / | 25* | 6
CC(C)CNC(=O)C1(C)CCN1C(=O)c1ccc(C(C)(C)C)cc1 (centres undefined) | / | / | / | -1 | / | / | / | /
CCOc1ccc(N(CC(=O)Nc2c(C)cc(C)cc2C)C2=NC3CS(=O)(=O)CC3S2)cc1 (centres undefined) | / | / | / | 1 | / | / | / | /
CCC(CC)C(=O)N(C)c1c(C)nc2c(OCCC3CCCCC3)cccn12 | / | / | / | -4 | / | / | / | /
CC1(C(=O)NCc2cccc3ccccc23)CCN1Cc1ccccc1OC(F)F (centres undefined) | / | / | / | 2 | / | / | / | /
FC(F)Oc1ccc(C2N=C(c3ccccc3)NO2)cc1 (centres undefined) | 24 | -4 | i | 7.9* | 2 | -9 | 118* | 41*
C=C1c2cccc(O)c2C(=O)C2C(=O)[C@]3(O)C(=O)C(C(N)=O)C(=O)[C@@H](N(C)C)[C@@H]3[C@@H](O)[C@H]12 (some centres undefined) | / | -35 | / | 18* | 5 | / | 16 | 7
O=c1oc2cc(O)ccc2s1 | / | -24 | i | 9.6* | -16 | / | -4 | 16*
CS(=O)(=O)Nc1cccc(-c2cc(NC=O)c3ncc(-c4ccc(F)c(Cl)c4)n3c2)c1 | / | / | / | 0 | / | / | / | /
N#CCn1cnc2sc(-c3ccccc3)cc2c1=O | 1 | -2 | i | 9.2* | 5 | -4 | 76* | 28*
CCCc1ccc(C(O)c2ncc(-c3ccccc3F)[nH]2)cc1 (centres undefined) | / | / | / | 1 | / | / | / | /
CN(C)c1nc(N)c([N+](=O)[O-])c(NCc2ccccc2)n1 | 1 | 3 | i | 7.6* | -5 | 4 | 69* | 25*
C=CCNc1ncnc2c1ncn2[C@H]1CN(Cc2cc(OC)c(OC)c(OC)c2)C[C@@H](CO)O1 | / | / | / | 2 | / | / | / | /
Cc1cc(NC(=O)C(C)SCC(=O)Nc2cc(C(F)(F)F)ccc2N2CCCCC2)no1 (centres undefined) | / | 3 | i | 9.1* | -9 | / | 24* | 16*
COc1cc2c(cc1OC)-c1cc(NC3CCCCC3)nc(=O)n1CC2 | / | 0 | i | 10* | 6 | -6 | 22 | 11*
CCN(CC)C(=O)c1cc(-c2ccc(Br)cc2)on1 | / | 12 | i | 8.0* | 1 | -8 | 111* | 40*
Cc1ccc(-c2noc(-c3ccccc3F)n2)cc1 | -4 | 0 | i | 8.1* | -1 | 0 | 135* | 45*
CC(=O)NC(C)(c1ccccc1)c1nc(-c2cccc(C(F)(F)F)c2)cs1 (centres undefined) | / | / | / | 5 | / | / | / | /
COc1ccccc1-c1cc(C(F)(F)F)nc(S(=O)(=O)CCCC(=O)NC(C)C)n1 | / | 8 | i | 2 | 0 | -6 | / | /
O=C(Nc1nc2ccccc2[nH]1)c1cccc(Cl)c1 | 21 | 7 | i | 5 | 5 | -1 | / | /
OC12CCCCC1C(c1ccc3c(c1)OCO3)N(Cc1cccc(F)c1)CC2 (centres undefined) | / | / | i | 12* | / | -12 | 20 | 13*
COc1ccc(NC(=O)CS(=O)CC(=O)Nc2ccc(-n3cnnn3)c(C)c2)cc1 (centres undefined) | 12 | 9 | i | 1 | 4 | 10 | / | /
Cc1coc2cc3oc(=O)c(Cc4ccccc4)c(C)c3cc12 | -12 | 2 | i | 2 | 3 | 0 | / | /
